Data taken from ChEMBL document CHEMBL2311425, “Histone deacetylase (HDAC) inhibitors with a novel connecting unit linker region reveal a selectivity profile for HDAC4 and HDAC5 with improved activity against chemoresistant cancer cells” (J Med Chem, 2013).

Tests used:
MDA-MB-231 [1] = test: Potentiation of cisplatin-induced toxicity in cisplatin resistant human MDA-MB-231 cells at 1 uM pretreated for 48 hrs followed by cisplatin treatment by MTT assay; type: functional
In short: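 Resistant sublines pretreated 48 h with 1 μM HDAC inhibitor, then cisplatin over a concentration range for 72 h; MTT viability read at 544/690 nm. Cisplatin IC50 from four-parameter logistic fit of pooled data (≥3 experiments, triplicate); shift factor = IC50 of cisplatin alone divided by IC50 of the combination.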

A2780 [2] = test: Potentiation of 10 uM cisplatin-induced toxicity in 5 uM cisplatin resistant human A2780 cells at 0.25 uM pretreated for 48 hrs followed by 5 uM cisplatin treatment by MTT assay; type: functional
KYSE-510 [3] = test: Potentiation of 0.5 uM cisplatin-induced toxicity in 0.5 uM cisplatin resistant human KYSE-510 cells at 0.25 uM pretreated for 48 hrs followed by 0.5 uM cisplatin treatment by MTT assay; type: functional
A2780 [4] = test: Cytotoxicity against human A2780 cells after 72 hrs by MTT assay; type: functional, cell-based; conditions: A2780, 72 h
MDA-MB-231 [5] = test: Potentiation of 25 uM cisplatin-induced toxicity in 1 uM cisplatin resistant human MDA-MB-231 cells at 1.5 uM pretreated for 48 hrs followed by 1 uM cisplatin treatment by MTT assay; type: functional
KYSE-510 [6] = test: Potentiation of 8 uM cisplatin-induced toxicity in 0.5 uM cisplatin resistant human KYSE-510 cells at 1 uM pretreated for 48 hrs followed by 0.5 uM cisplatin treatment by MTT assay; type: functional
MDA-MB-231 [7] = test: Potentiation of 5 uM cisplatin-induced toxicity in 1 uM cisplatin resistant human MDA-MB-231 cells at 1 uM pretreated for 48 hrs followed by 1 uM cisplatin treatment by MTT assay; type: functional
MDA-MB-231 [8] = test: Potentiation of 40 uM cisplatin-induced toxicity in 1 uM cisplatin resistant human MDA-MB-231 cells at 0.25 uM pretreated for 48 hrs followed by 1 uM cisplatin treatment by MTT assay; type: functional
Histone deacetylase [9] = test: Inhibition of HDAC in cisplatin resistant human KYSE-510 cells after 18 hrs by fluorescence assay; type: cell-based
Histone deacetylase 2 = Histone deacetylase 2 (Homo sapiens, UniProt Q92769); test: Inhibition of human HDAC2 by fluorescence assay
MDA-MB-231 [10] = test: Potentiation of […] cisplatin-induced toxicity in 1 uM cisplatin resistant human MDA-MB-231 cells at 1.5 uM pretreated for 48 hrs followed by 1 uM cisplatin treatment by MTT assay; type: functional
A2780 [11] = test: Potentiation of 10 uM cisplatin-induced toxicity in 5 uM cisplatin resistant human A2780 cells at 1 uM pretreated for 48 hrs followed by 5 uM cisplatin treatment by MTT assay; type: functional
CAL-27 [12] = test: Potentiation of 45 uM cisplatin-induced toxicity in 1 uM cisplatin resistant human CAL27 cells at 1.5 uM pretreated for 48 hrs followed by 1 uM cisplatin treatment by MTT assay; type: functional
[13] = target: T1, Protein deacetylase HDAC6 (Homo sapiens, UniProt Q9UBN7); test: Inhibition of human HDAC6 by fluorescence assay
T1 sequence (Q9UBN7 whole entry): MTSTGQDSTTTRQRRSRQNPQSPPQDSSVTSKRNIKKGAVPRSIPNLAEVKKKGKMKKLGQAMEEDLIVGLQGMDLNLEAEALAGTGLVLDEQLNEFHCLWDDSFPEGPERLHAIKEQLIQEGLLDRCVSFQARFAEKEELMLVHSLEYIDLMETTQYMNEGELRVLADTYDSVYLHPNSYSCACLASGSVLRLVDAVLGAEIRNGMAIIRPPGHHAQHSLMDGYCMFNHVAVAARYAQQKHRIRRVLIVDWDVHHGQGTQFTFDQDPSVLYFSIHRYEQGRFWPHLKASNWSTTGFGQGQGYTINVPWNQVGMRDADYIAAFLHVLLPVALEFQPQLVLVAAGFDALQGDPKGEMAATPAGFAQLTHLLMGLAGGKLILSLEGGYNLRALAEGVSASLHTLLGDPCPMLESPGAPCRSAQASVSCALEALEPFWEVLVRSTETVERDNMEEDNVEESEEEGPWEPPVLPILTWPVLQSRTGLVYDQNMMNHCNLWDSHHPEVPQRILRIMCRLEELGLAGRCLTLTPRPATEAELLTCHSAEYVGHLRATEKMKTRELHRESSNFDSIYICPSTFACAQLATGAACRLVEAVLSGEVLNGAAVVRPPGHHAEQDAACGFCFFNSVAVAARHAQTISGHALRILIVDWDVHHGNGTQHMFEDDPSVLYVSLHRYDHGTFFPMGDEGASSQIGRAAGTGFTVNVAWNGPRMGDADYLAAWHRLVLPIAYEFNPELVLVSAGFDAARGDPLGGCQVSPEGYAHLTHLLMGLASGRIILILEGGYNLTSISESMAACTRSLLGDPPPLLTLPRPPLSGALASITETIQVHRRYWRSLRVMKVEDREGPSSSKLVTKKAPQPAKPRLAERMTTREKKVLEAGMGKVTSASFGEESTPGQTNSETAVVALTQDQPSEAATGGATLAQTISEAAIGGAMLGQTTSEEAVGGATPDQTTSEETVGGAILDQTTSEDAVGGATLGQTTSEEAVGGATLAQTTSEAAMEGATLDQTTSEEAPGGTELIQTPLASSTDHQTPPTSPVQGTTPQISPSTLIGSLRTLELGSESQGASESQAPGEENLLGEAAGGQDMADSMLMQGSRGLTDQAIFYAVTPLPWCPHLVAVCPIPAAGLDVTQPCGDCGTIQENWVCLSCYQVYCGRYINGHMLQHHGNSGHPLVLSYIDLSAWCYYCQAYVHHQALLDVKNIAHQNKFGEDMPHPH

KYSE-510 [14] = test: Potentiation of 8 uM cisplatin-induced toxicity in 0.5 uM cisplatin resistant human KYSE-510 cells at 0.5 uM pretreated for 48 hrs followed by 0.5 uM cisplatin treatment by MTT assay; type: functional
A2780 [15] = test: Potentiation of 20 uM cisplatin-induced toxicity in 5 uM cisplatin resistant human A2780 cells at 1 uM pretreated for 48 hrs followed by 5 uM cisplatin treatment by MTT assay; type: functional
CAL-27 [16] = test: Potentiation of 10 uM cisplatin-induced toxicity in 1 uM cisplatin resistant human CAL27 cells at 1 uM pretreated for 48 hrs followed by 1 uM cisplatin treatment by MTT assay; type: functional
Histone deacetylase [17] = test: Inhibition of HDAC in cisplatin resistant human A2780 cells after 18 hrs by fluorescence assay; type: cell-based
KYSE-510 [18] = test: Potentiation of 3.16 uM cisplatin-induced toxicity in 0.5 uM cisplatin resistant human KYSE-510 cells at 1.5 uM pretreated for 48 hrs followed by 0.5 uM cisplatin treatment by MTT assay; type: functional

Chain of Histone deacetylase 2 (Q92769 whole entry): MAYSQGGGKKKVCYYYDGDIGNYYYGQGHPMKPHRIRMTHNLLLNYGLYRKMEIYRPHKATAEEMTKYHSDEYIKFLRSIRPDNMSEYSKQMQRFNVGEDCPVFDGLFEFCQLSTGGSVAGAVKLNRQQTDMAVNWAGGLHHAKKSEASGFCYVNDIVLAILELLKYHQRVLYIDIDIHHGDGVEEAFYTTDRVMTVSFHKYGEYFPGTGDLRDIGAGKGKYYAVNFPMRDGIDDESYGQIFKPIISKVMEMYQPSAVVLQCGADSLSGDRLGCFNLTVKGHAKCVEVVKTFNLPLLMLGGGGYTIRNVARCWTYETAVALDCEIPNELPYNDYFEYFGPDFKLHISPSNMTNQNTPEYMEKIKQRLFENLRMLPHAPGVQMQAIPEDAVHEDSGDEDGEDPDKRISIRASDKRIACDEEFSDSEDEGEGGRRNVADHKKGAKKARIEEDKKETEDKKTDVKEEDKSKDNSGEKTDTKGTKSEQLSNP

For `Cc1cc(C)cc(C(=O)NOCCCCCC(=O)NO)c1`, the Activity (MDA-MB-231 [1]) was “Dose-dependent effect”, the fold change (FC) (MDA-MB-231 [1]) was 3.53 and the Activity (A2780 [2]) was “Dose-dependent effect”. For the same compound, the “fractional inhibitory concentration index (FICI)” value (A2780 [2]) was 0.78, the Activity (KYSE-510 [3]) was “Dose-dependent effect” and the “fractional inhibitory concentration index (FICI)” value (KYSE-510 [3]) was 0.18. The IC50 (A2780 [4]) was 490 nM, the Activity (MDA-MB-231 [5]) was “Dose-dependent effect” and the “fractional inhibitory concentration index (FICI)” value (MDA-MB-231 [5]) was 0.73. The Activity (KYSE-510 [6]) was “Dose-dependent effect”, the “fractional inhibitory concentration index (FICI)” value (KYSE-510 [6]) was 0.18 and the Activity (MDA-MB-231 [7]) was “Dose-dependent effect”. For the same compound, the Activity (MDA-MB-231 [8]) was “Dose-dependent effect”, the IC50 (Histone deacetylase [9]) was 350 nM and the IC50 (Histone deacetylase 2) was 881 nM. For the same compound, the Activity (MDA-MB-231 [10]) was “Dose-dependent effect”, the “fractional inhibitory concentration index (FICI)” value (MDA-MB-231 [10]) was 0.8 and the Activity (A2780 [11]) was “Dose-dependent effect”. For the same compound, the “fractional inhibitory concentration index (FICI)” value (A2780 [11]) was 0.61, the Activity (CAL-27 [12]) was “Dose-dependent effect” and the “fractional inhibitory concentration index (FICI)” value (CAL-27 [12]) was 0.23. The IC50 [13] was 55.7 nM, the Activity (KYSE-510 [14]) was “Dose-dependent effect” and the “fractional inhibitory concentration index (FICI)” value (KYSE-510 [14]) was 0.16. The Activity (A2780 [15]) was “Dose-dependent effect”, the “fractional inhibitory concentration index (FICI)” value (A2780 [15]) was 0.49 and the Activity (CAL-27 [16]) was “Dose-dependent effect”. For the same compound, the “fractional inhibitory concentration index (FICI)” value (CAL-27 [16]) was 0.24, the IC50 (Histone deacetylase [17]) was 320 nM and the Activity (KYSE-510 [18]) was “Dose-dependent effect”. For the same compound, the “fractional inhibitory concentration index (FICI)” value (KYSE-510 [18]) was 0.12.
